Reference: ChEMBL document CHEMBL4350958, “Rational Design of Short Peptide Variants by Using Kunitzin-RE, an Amphibian-Derived Bioactivity Peptide, for Acquired Potent Broad-Spectrum Antimicrobial and Improved Therapeutic Potential of Commensalism Coinfection of Pathogens” (J Med Chem, 2019)
Converted amounts (≈) assume the structure as drawn. Where a SMILES comes first, the peptide text is derived from it.

Legend:
Salmonella typhimurium = test: Bactericidal activity against Salmonella typhimurium ATCC 14028 incubated for 24 hrs followed by replating on agar plate and measured after overnight incubation; type: functional, Salmonella enterica subsp. enterica serovar Typhimurium; conditions: Salmonella enterica, ATCC 14028, 24 h; read-out: MBC>99.9
How it was run: (§1)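 Mid-log bacteria diluted in MHB to (0.5–1) × 10^5 CFU/mL and mixed 1:1 with peptide serially diluted in 0.2% BSA. After 24 h at 37 °C, 50 μL of each mixture was plated on agar and incubated overnight. MBC taken as the lowest concentration killing >99.9% of cells. At least three independent experiments, each with three technical replicates.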

Staphylococcus aureus [1] = test: Antibacterial activity against methicillin-resistant Staphylococcus aureus ATCC 43300 measured after 24 hrs; type: functional; conditions: ATCC 43300, 24 h
How it was run: (§2)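 Broth microdilution modified from NCCLS. Mid-log bacteria at (0.5–1) × 10^5 CFU mL−1 in MHB, mixed with peptides serially diluted in 0.2% BSA. Incubated 24 h at 37 °C, read at A492. MIC taken as lowest concentration giving 95% growth inhibition. At least three independent experiments, each with three technical replicates.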

[2] = Therapeutic index, ratio of MHC10 for hemolytic activity in human RBC to MIC95 against Candida tropicalis cgmcc2.1975; type: toxicity; conditions: human red blood cells (erythrocytes), read-out: TI
How it was run: (§3)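 Therapeutic index = MHC divided by MIC. MHC is the lowest concentration giving >10% lysis of human RBC (1 h, 37 °C, 1-128 µM, A576). MIC is 95% growth inhibition by broth microdilution: bacteria in MHB 24 h at 37 °C; Candida in MOPS-buffered RPMI 1640 at (0.5–1) × 10^3 CFU mL−1, 48 h at 28 °C.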

Staphylococcus aureus [3] = test: Antibacterial activity against Staphylococcus aureus ATCC 29213 measured after 18 to 24 hrs in presence of KCl; type: functional
Staphylococcus aureus [4] = test: Antibacterial activity against Staphylococcus aureus ATCC 29213 measured after 18 to 24 hrs in presence of NaCl; type: functional
Candida albicans [5] = test: Antifungal activity against Candida albicans cgmcc2.2086 measured after 48 hrs in presence of MgCl by broth microdilution method; type: functional; conditions: cgmcc2.2086, 48 h
Candida albicans [6] = test: Antifungal activity against Candida albicans cgmcc2.2086 measured after 48 hrs in presence of NaCl by broth microdilution method; type: functional; conditions: cgmcc2.2086, 48 h
Escherichia coli [7] = test: Antibacterial activity against Escherichia coli ATCC 25922 measured after 18 to 24 hrs in presence of FeCl3; type: functional
[8] = system: Staphylococcus epidermidis; test: Antibacterial activity against Staphylococcus epidermidis ATCC 12228 measured after 24 hrs; type: functional; conditions: ATCC 12228, 24 h
How it was run: (§4)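 Broth microdilution adapted from NCCLS. Mid-log bacteria were diluted in MHB to a final (0.5–1) × 10^5 CFU mL−1. Peptides were serially diluted in 0.2% BSA and mixed with an equal volume of cells. After 24 h at 37 °C, MIC was read at A492 as the lowest concentration inhibiting 95% of growth. At least three independent experiments, each with three technical replicates.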

Escherichia coli [9] = test: Antibacterial activity against Escherichia coli K99 measured after 24 hrs; type: functional; conditions: K99, 24 h; how it was run: as §4
[10] = Therapeutic index, ratio of MHC10 for hemolytic activity in human RBC to MIC95 against Candida albicans cgmcc2.2086; type: toxicity; conditions: human red blood cells (erythrocytes), read-out: TI; how it was run: as §3
Staphylococcus aureus [11] = test: Antibacterial activity against Staphylococcus aureus ATCC 25923 measured after 24 hrs; type: functional; conditions: ATCC 25923, 24 h; how it was run: as §2
Escherichia coli [12] = test: Bactericidal activity against Escherichia coli K99 incubated for 24 hrs followed by replating on agar plate and measured after overnight incubation; type: functional; conditions: K99, 24 h, read-out: MBC>99.9; how it was run: as §1
Candida tropicalis = test: Antifungal activity against Candida tropicalis cgmcc2.1975 measured after 48 hrs by broth microdilution method; type: functional; conditions: cgmcc2.1975, 48 h
How it was run: (§5)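 Modified CLSI M27-A2 microdilution. Yeast colonies were diluted in MOPS-buffered RPMI 1640 to a final (0.5–1) × 10^3 CFU mL−1 and mixed with an equal volume of peptide serially diluted in 0.2% BSA. After 48 h at 28 °C, MIC was read at A492 as the lowest concentration inhibiting 95% of growth. At least three independent experiments, each with three technical replicates.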

Escherichia coli [13] = test: Antibacterial activity against Escherichia coli ATCC 25922 measured after 18 to 24 hrs in presence of NaCl; type: functional
Erythrocyte = test: Hemolytic activity in human RBC measured after 1 hr; type: ADME, cell-based
How it was run: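 Fresh healthy-donor human erythrocytes at ~1% (v/v) in PBS pH 7.4, mixed 1:1 with peptide (1–128 µM), 1 h at 37 °C. After centrifugation at 1000×g, supernatant hemoglobin read at 576 nm. Untreated cells set 0% and 0.1% Triton X-100 set 100%. MHC defined as the concentration giving >10% hemolysis. Three or more independent experiments, triplicates.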

[14] = Conformational stability in 50% trifluoro-ethyl alcohol assessed as alpha-helical structural propensity by measuring absorption spectra at minimum dichroic band at 35 uM by CD spectra analysis; type: physicochemical
How it was run: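 CD spectra from 190 to 250 nm of peptide at 35 μM in 10 mM PBS, 30 mM SDS micelles or 50% TFE, recorded in a 1.0-mm quartz cell. Ellipticity was converted to mean residue ellipticity. Three independent scans, each averaged over more than 3 runs.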

[15] = Cytotoxicity against mouse RAW264.7 cells assessed as cell viability at 2 to 64 uM measured after 18 to 24 hrs by MTT assay relative to control; type: cell-based; conditions: RAW264.7 cells, read-out: Activity
How it was run: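 MTT assay: RAW264.7 cells seeded at 1.0–2.0×10^4 per well and exposed to peptide (2–64 µM) for 18–24 h at 37 °C in 5% CO2. MTT (0.5 mg/mL) added for 4 h, formazan dissolved in DMSO, read at 570 nm. At least three independent experiments with triplicate wells.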

Staphylococcus aureus [16] = test: Antibacterial activity against Staphylococcus aureus ATCC 29213 measured after 18 to 24 hrs in presence of ZnCl2; type: functional
How it was run: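 MIC broth microdilution (MHB, 0.2% BSA peptide diluent, A492, 95% inhibition) run in the presence of physiological salts at final concentrations of 6 μM NH4Cl or 8 μM ZnCl2. Three independent assays, each with three technical replicates.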

Staphylococcus aureus [17] = test: Antibacterial activity against Staphylococcus aureus ATCC 29213 measured after 18 to 24 hrs in presence of FeCl3; type: functional
Candida parapsilosis = test: Antifungal activity against Candida parapsilosis cgmcc2.3989 measured after 48 hrs by broth microdilution method; type: functional; conditions: Lodderomyces parapsilosis, cgmcc2.3989, 48 h; how it was run: as §5
[18] = Therapeutic index, ratio of MHC10 for hemolytic activity in human RBC to MIC95 against methicillin-resistant Staphylococcus aureus ATCC 43300; type: toxicity; conditions: human red blood cells (erythrocytes), read-out: TI; how it was run: as §3
[19] = Therapeutic index, ratio of MHC10 for hemolytic activity in human RBC to MIC95 against Staphylococcus epidermidis ATCC 12228; type: toxicity; conditions: human red blood cells (erythrocytes), read-out: TI; how it was run: as §3
Staphylococcus aureus [20] = test: Antibacterial activity against Staphylococcus aureus ATCC 29213 measured after 18 to 24 hrs in presence of CaCl2; type: functional
Pseudomonas aeruginosa = test: Antibacterial activity against Pseudomonas aeruginosa ATCC 27853 measured after 24 hrs; type: functional; conditions: ATCC 27853, 24 h; how it was run: as §4

Work on H-AARRILRWIFR-NH2 yielded an MBC (Salmonella typhimurium) of 8 µM, an MIC95 (Staphylococcus aureus [1]) of 8 µM and a selectivity ratio [2] of 40.3. The MIC95 (Staphylococcus aureus [3]) was 4 µM, the MIC95 (Staphylococcus aureus [4]) was 64 µM and the MIC95 (Candida albicans [5]) was 16 µM. It also gave an MIC95 (Candida albicans [6]) of 32 µM, an MIC95 (Escherichia coli [7]) of 8 µM and an MIC95 [8] of 4 µM. For the same molecule, the MIC95 (Escherichia coli [9]) was 4 µM, the selectivity ratio [10] was 40.3 and the MIC95 (Staphylococcus aureus [11]) was 8 µM. It also gave an MBC (Escherichia coli [12]) of 8 µM, an MIC95 (Candida tropicalis) of 4 µM and an MIC95 (Escherichia coli [13]) of 64 µM. For the same molecule, the MHC10 (Erythrocyte) was over 128 µM, the Activity [14] was 208 to 222 nm and the viability at up to 64 µM [15] was 90 to 100%. For the same molecule, the MIC95 (Staphylococcus aureus [16]) was 4 µM, the MIC95 (Staphylococcus aureus [17]) was 4 µM and the MIC95 (Candida parapsilosis) was 8 µM. For the same molecule, the selectivity ratio [18] was 45.2, the selectivity ratio [19] was 45.2 and the MIC95 (Staphylococcus aureus [20]) was 8 µM. It also gave an MIC95 (Pseudomonas aeruginosa) of 8 µM.
With H-AARIILRFRFR-NH2 the MBC (Salmonella typhimurium) was 8 µM, the MIC95 (Staphylococcus aureus [1]) was 2 µM and the selectivity ratio [2] was 50.8. For the same molecule, the MIC95 (Staphylococcus aureus [3]) was 2 µM, the MIC95 (Staphylococcus aureus [4]) was 32 µM and the MIC95 (Candida albicans [5]) was 16 µM. For the same molecule, the MIC95 (Candida albicans [6]) was 32 µM, the MIC95 (Escherichia coli [7]) was 16 µM and the MIC95 [8] was 2 µM. For the same molecule, the MIC95 (Escherichia coli [9]) was 2 µM, the selectivity ratio [10] was 50.8 and the MIC95 (Staphylococcus aureus [11]) was 2 µM. For the same molecule, the MBC (Escherichia coli [12]) was 4 µM, the MIC95 (Candida tropicalis) was 4 µM and the MIC95 (Escherichia coli [13]) was 64 µM. The MHC10 (Erythrocyte) was over 128 µM, the Activity [14] was 208 to 222 nm and the viability at up to 64 µM [15] was 90 to 100%. For the same molecule, the MIC95 (Staphylococcus aureus [16]) was 2 µM, the MIC95 (Staphylococcus aureus [17]) was 4 µM and the MIC95 (Candida parapsilosis) was 4 µM. The selectivity ratio [18] was 128, the selectivity ratio [19] was 128 and the MIC95 (Staphylococcus aureus [20]) was 4 µM. The MIC95 (Pseudomonas aeruginosa) was over 128 µM.
Work on `CC[C@H](C)[C@H](NC(=O)[C@H](CCCCN)NC(=O)[C@H](C)NC(=O)[C@H](C)N)C(=O)N[C@H](C(=O)N[C@@H](CC(C)C)C(=O)N[C@@H](CC(N)=O)C(=O)N1CCC[C@H]1C(=O)N[C@@H](CCCCN)C(=O)N[C@@H](Cc1ccccc1)C(=O)N[C@@H](CCCNC(=N)N)C(=O)N[C@@H](CS)C(=O)N[C@@H](CCCCN)C(=O)N[C@@H](C)C(=O)N[C@@H](C)C(=O)N[C@@H](Cc1ccccc1)C(=O)N[C@@H](CS)C(N)=O)[C@@H](C)CC` (H-AAKIILNPKFRCKAAFC-NH2) yielded an MBC (Salmonella typhimurium) of 128 µM (≈ 242 µg/mL), an MIC95 (Staphylococcus aureus [1]) of over 128 µM and a selectivity ratio [2] of 0.25. The MIC95 (Staphylococcus aureus [3]) was over 128 µM, the MIC95 (Staphylococcus aureus [4]) was over 128 µM and the MIC95 (Candida albicans [5]) was over 128 µM. It also gave an MIC95 (Candida albicans [6]) of over 128 µM, an MIC95 (Escherichia coli [7]) of 32 µM and an MIC95 [8] of over 128 µM. The MIC95 (Escherichia coli [9]) was 32 µM (≈ 60.6 µg/mL), the selectivity ratio [10] was 0.25 and the MIC95 (Staphylococcus aureus [11]) was 64 µM (≈ 121 µg/mL). It also gave an MBC (Escherichia coli [12]) of 64 µM (≈ 121 µg/mL), an MIC95 (Candida tropicalis) of over 128 µM and an MIC95 (Escherichia coli [13]) of over 128 µM. For the same molecule, the MHC10 (Erythrocyte) was 32 µM, the Stability [14] was “Unstable” and the viability at up to 64 µM [15] was 90 to 100%. The MIC95 (Staphylococcus aureus [16]) was over 128 µM, the MIC95 (Staphylococcus aureus [17]) was over 128 µM and the MIC95 (Candida parapsilosis) was over 128 µM. It also gave a selectivity ratio [18] of 0.3, a selectivity ratio [19] of 0.3 and an MIC95 (Staphylococcus aureus [20]) of over 128 µM. The MIC95 (Pseudomonas aeruginosa) was over 128 µM.
